Published values from different studies.
Compare with care: the assays were run in different laboratories.
LRRK2: Leucine-rich repeat serine/threonine-protein kinase 2 (LRRK2, Homo sapiens, UniProt Q5S007)
LRRK2 G2019S: Leucine-rich repeat serine/threonine-protein kinase 2 (LRRK2, Homo sapiens, UniProt Q5S007, G2019S)

c1cncc(-c2cccc(Nc3nccc(NC4CCCCC4)n3)c2)c1 has a remaining binding of 49% (LRRK2; binding, competition with immobilised ligand; 10 µM).
CCC(=O)N[C@@H]1CC[C@H](C(=O)N(C)c2ccc(-c3nc4ccccc4o3)cc2)C1 has a remaining binding of 100% (LRRK2 G2019S; cell-free assay, competition with immobilised ligand; 1 µM).
For N[C@H]1CCN(c2nccc(-c3cnn4ncccc34)n2)C1, the remaining binding was 89% (LRRK2 G2019S; binding; 1 µM).
The remaining binding of CS(=O)(=O)NCC[C@H](NC(=O)c1cncc2c1cnn2-c1ccc(F)cc1)c1ccnc(S(C)(=O)=O)c1 is reported as 86% (LRRK2; cell-free assay, competition with immobilised ligand; 1 µM).
With Cc1cnc(Nc2ccc(C(=O)N3CCC(N4CCCC4)CC3)cc2)nc1-c1cc2ccccc2s1 the remaining binding was 8.3% (LRRK2; binding, competition with immobilised ligand; 1 µM).
CNCc1ccccc1-c1csc([C@@H](C)Nc2nc(C)nc3cc(OC)c(OC)cc23)c1 gave a remaining binding of 72% (LRRK2 G2019S; cell-free assay, competition with immobilised ligand; 1 µM).
O=C(c1ccc(Nc2ncc(Cl)c(-c3ccc(Cl)s3)n2)cc1)N1CCC(N2CCCC2)CC1 has a remaining binding of 3.3% (LRRK2; binding, competition with immobilised ligand; 1 µM).
CCN1CCN(Cc2ccc(C(=O)Nc3ccc(C)c(Oc4ccc5c(c4)CC(=O)N5)c3)cc2C(F)(F)F)CC1 has a remaining binding of 100% (LRRK2 G2019S; binding, competition with immobilised ligand; 1 µM).
C[C@@H](c1ccc(-n2cnc3c(N)ncnc32)cc1)N1CCc2nn(C)c(Cc3ccccc3)c2C1=O gave a remaining binding of 93% (LRRK2; binding, competition with immobilised ligand; 0.1 µM).
C=CC(=O)N1CCC(C(=O)NCC(=O)N2CCN(c3nc(-c4cnc(N)nc4C(F)F)nc(N4CCOCC4)n3)CC2)CC1 has a remaining binding of 63% (LRRK2; binding, competition with immobilised ligand; 1 µM).
For Cn1cc(Cl)c2c(Oc3c(F)cc(Nc4cc(Cl)nc(N)n4)cc3F)ccnc21, the remaining binding was 75% (LRRK2; cell-free assay, competition with immobilised ligand; 0.1 µM).
With F[C@@H]1CCN(c2nccc(-c3cnn4ncccc34)n2)C1 the remaining binding was 100% (LRRK2 G2019S; binding; 1 µM).
For COc1cnc(Nc2cccc(S(N)(=O)=O)c2)nc1N1CCN(c2ccccc2)CC1, the remaining binding was 80% (LRRK2; binding, competition with immobilised ligand; 1 µM).
O=C(N[C@H]1CCCCC/C=C\C2C[C@@]2(C(=O)O)NC(=O)[C@@H]2C[C@@H](Oc3ccncc3)CN2C1=O)OC1CCCC1 (stereo partly shown) gave a remaining binding of 86% (LRRK2 G2019S; binding, competition with immobilised ligand; 1 µM).
CN(C)c1nccc(-c2cnn3ncccc23)n1 has a remaining binding of 90% (LRRK2; binding; 1 µM).
The remaining binding of CS(=O)(=O)N1CCCC(NC(=O)[C@H](CCC2CCCCC2)NC(=O)c2ccc(CNC(=O)c3cnc4ccccn34)cc2)C1 (stereo partly shown) is reported as 100% (LRRK2 G2019S; cell-free assay, competition with immobilised ligand; 0.1 µM).
With Nc1ncc2c(n1)-c1c([nH]c3ccc(C#CC4CC4)cc13)CCCC2 the remaining binding was 83% (LRRK2 G2019S; binding, competition with immobilised ligand; 1 µM).
O=C(NCC1CCOCC1)c1n[nH]cc1NC(=O)c1c(F)cccc1F gave a remaining binding of 89% (LRRK2 G2019S; binding, competition with immobilised ligand; 1 µM).
CN(C)c1nccc(-c2cnc3ncccn23)n1 has a remaining binding of 71% (LRRK2 G2019S; binding; 1 µM).
The remaining binding of COc1ncc2cc3ccccc3nc2c1C#N is reported as 100% (LRRK2; cell-free assay, competition with immobilised ligand; 5 µM).
C[C@@H]1CCN(c2nccc(-c3cnn4ncccc34)n2)C1 has a remaining binding of 63% (LRRK2 G2019S; binding; 1 µM).
The remaining binding of CNC(=O)[C@@H]1CC[C@@H](n2c(-c3ccc4cnccc4c3)nc3ccc(C(=O)NCc4cccc(C(N)=O)c4)cc32)C1 is reported as 100% (LRRK2 G2019S; binding, competition with immobilised ligand; 1 µM).
O=C(O)[C@@H]1[C@@H](Cn2nnc3ccccc3c2=O)CC[C@H]1C(=O)c1ccc(OCCC2CCOCC2)cc1 gave a remaining binding of 100% (LRRK2; cell-free assay, competition with immobilised ligand; 1 µM).
The remaining binding of CN(CCCC(F)(F)F)c1nccc(-c2cnn3ncccc23)n1 is reported as 100% (LRRK2; binding; 1 µM).
CN([C@@H]1CCc2c(CC(=O)O)c3cc(S(C)(=O)=O)ccc3n2C1)S(=O)(=O)c1ccc(F)cc1 has a remaining binding of 100% (LRRK2 G2019S; cell-free assay, competition with immobilised ligand; 1 µM).
The remaining binding of O=C(c1ccc(Nc2ncc(Cl)c(-c3cc4ccccc4s3)n2)cc1)N1CCC(N2CCCC2)CC1 is reported as 12% (LRRK2; binding, competition with immobilised ligand; 1 µM).
The remaining binding of COc1ccnn2ncc(-c3ccnc(N(C)C)n3)c12 is reported as 100% (LRRK2 G2019S; binding; 1 µM).
O=C(Nc1c[nH]nc1C(=O)NC1CCNCC1)c1cc(F)cc(F)c1 gave a remaining binding of 92% (LRRK2; binding, competition with immobilised ligand; 1 µM).
O=C(c1ccc(Nc2nccc(-c3cc4ccccc4s3)n2)cc1)N1CCC(N2CCCC2)CC1 gave a remaining binding of 40% (LRRK2; binding, competition with immobilised ligand; 1 µM).
CN1CCN(c2ccc(Nc3nccc(-c4ccccc4)n3)cc2C(F)(F)F)CC1 gave a remaining binding of 100% (LRRK2 G2019S; binding; 10 µM).
O=C(NCCCN1CCOCC1)c1ccc(Nc2nccc(-c3cc4ccccc4s3)n2)cc1 gave a remaining binding of 69% (LRRK2 G2019S; binding, competition with immobilised ligand; 1 µM).
COc1cnc(Nc2cccc(S(N)(=O)=O)c2)nc1N1CCN(c2ccccc2)C(=O)C1 gave a remaining binding of 95% (LRRK2; binding, competition with immobilised ligand; 1 µM).
For CC1CCCN1c1nccc(-c2cnn3ncccc23)n1 (stereo not shown), the remaining binding was 100% (LRRK2 G2019S; binding; 1 µM).
O=C(NCCCN1CCOCC1)c1ccc(Nc2ncc(Cl)c(-c3ccc(Cl)s3)n2)cc1 gave a remaining binding of 24% (LRRK2; binding, competition with immobilised ligand; 1 µM).
